Here are results for 20 molecules from ChEMBL document CHEMBL2375279, “Synthesis and biological evaluation of helioxanthin analogues” (Bioorg Med Chem, 2013).

Calls of active or inactive are those of the source. The rule behind the calls is not given here. Some results are limits rather than exact numbers.

One series deals with Hepatitis B virus. Kind of series: Antiviral activity against Hepatitis B virus infected in human 1.3ES2 cells assessed as inhibition of viral DNA replication after 72 hrs by RT-PCR analysis. In kind it is functional, organism-based.
Details: not given
A digest of the protocol:
(§1)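 1.3ES2 cells (HepG2 clone stably carrying a 1.3-fold HBV ayw genome) were seeded in 100 mm dishes, then exposed to compound (0, 1.0 or 5.0 µM) in serum-free DMEM for 72 h. Virion-associated HBV DNA in the medium was quantified by real-time PCR against a plasmid standard curve (10^3–10^7 copies), with 45 cycles of 95 °C 12 s and 54 °C 20 s. Mean ± S.D., n = 3.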
Broadly, the inhibition is the relative decrease from the control value, in per cent. Turning to `COc1ccc(-c2c3c(cc4ccc5c(c24)OCO5)C(=O)OC3)cc1OC(C)=O`, the inhibition result was “Dose-dependent effect”.

For another series, the system named is Hepatitis B virus. Briefly: Antiviral activity against Hepatitis B virus infected in human 1.3ES2 cells assessed as inhibition of viral DNA replication at 5 uM after 72 hrs by RT-PCR analysis. Type of series: functional, organism-based.
Details: not given
Put shortly: as §1
As to `COc1cc(-c2c3c(cc4ccc5c(c24)OCO5)C(=O)OC3)ccc1OC(C)=O`, the inhibition result was “inactive”.

For the next series, the system named is Hepatitis B virus. Kind of series: Antiviral activity against Hepatitis B virus infected in human 1.3ES2 cells assessed as reduction of HBeAg mRNA and pregenomic RNA level after 48 hrs by Northern blot analysis. Type of series: functional, organism-based.
Details: not given
A digest of the protocol: (§2)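 1.3ES2 cells were grown to confluence in DMEM with 10% FCS, then switched to serum-free DMEM containing compound (0, 1.0 or 5.0 µM) for 48 h. Total RNA was extracted by phenol/guanidinium isothiocyanate, denatured in 2.2 M formaldehyde and run on a 1.2% agarose formaldehyde gel. It was blotted to nylon and probed with a 32P full-length HBV probe. The 3.5 kb and 2.4/2.1 kb bands were normalized to GAPDH.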
Consider `COc1ccc(-c2c3c(cc4ccc5c(c24)OCO5)C(=O)OC3)cc1OC(C)=O`, for which the Activity entry was “Dose-dependent effect”.

System in another series: not listed separately
Briefly: Cytotoxicity against human HepA2 cells after 2 days by MTT assay. In kind it is cell-based.
Details: not given
A digest of the protocol: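 HepA2 cells were seeded in DMEM with 10% FCS, attached for 24 h, washed with PBS pH 7.0, and then exposed to various compound concentrations in serum-free DMEM for 48 h. Viable cell number in each well was then determined by MTT assay.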
By CC50 is commonly meant the concentration giving 50% cytotoxicity. The molecule `CCCCCC(=O)OCc1cc2ccc3c(c2c(-c2ccc(OC)c(O)c2)c1CO)OCO3` yielded a CC50 at 48 h of over 12.5 µM.
In turn, `COc1ccc(-c2c(CO)c(COC(C)=O)cc3ccc4c(c23)OCO4)cc1OC` displayed a CC50 at 48 h of over 12.5 µM.
`COC(=O)CN1Cc2c(cc3ccc4c(c3c2-c2ccc3c(c2)OCO3)OCO4)C1=O` had a half-maximal cytotoxic concentration (CC50) at 48 h of over 12.5 µM.
Still for that read-out and setting: with `CC(=O)Oc1cc(-c2c3c(cc4ccc5c(c24)OCO5)C(=O)OC3)ccc1OCCCCCCCCC#N` the figure was over 12.5 µM; with `COc1ccc(-c2c(COC(C)=O)c(COC(C)=O)cc3ccc4c(c23)OCO4)cc1OC`, over 12.5 µM; with `COc1cc(-c2c(CO)c(CO)cc3ccc4c(c23)OCO4)ccc1O`, over 12.5 µM.
On the same count and under the same terms, the value for `CCCCCC(=O)OCc1cc2ccc3c(c2c(-c2ccc4c(c2)OCO4)c1CO)OCO3` was over 12.5 µM; that for `COc1ccc(-c2c3c(cc4ccc5c(c24)OCO5)C(=O)OC3)cc1OC(C)=O` was over 12.5 µM.
Still for that read-out and setting: with `COc1cc(-c2c(CO)c(COC(C)=O)cc3ccc4c(c23)OCO4)ccc1O` the figure was over 12.5 µM; with `O=C(O)CN1Cc2c(cc3ccc4c(c3c2-c2ccc3c(c2)OCO3)OCO4)C1=O`, over 12.5 µM; with `COc1cc(-c2c3c(cc4ccc5c(c24)OCO5)C(=O)OC3)ccc1O`, over 12.5 µM.
Turning to `COc1ccc(-c2c(CO)c(CO)cc3ccc4c(c23)OCO4)cc1O`, the CC50 at 48 h was over 12.5 µM.
Same read-out and setting: the value for `O=C1c2cc3ccc4c(c3c(-c3ccc5c(c3)OCO5)c2CN1CCO)OCO4` was over 12.5 µM; that for `CCCCCC(=O)OCc1cc2ccc3c(c2c(-c2ccc4c(c2)OCO4)c1COC(=O)CCCCC)OCO3` was over 12.5 µM.
Still for that read-out and setting: with `CCCCCC(=O)OCc1cc2ccc3c(c2c(-c2ccc(O)c(OC)c2)c1COC(=O)CCCCC)OCO3` the figure was over 12.5 µM; with `COc1ccc(-c2c3c(cc4ccc5c(c24)OCO5)COC3=O)cc1O`, over 12.5 µM; with `COc1cc(-c2c3c(cc4ccc5c(c24)OCO5)COC3=O)ccc1O`, over 12.5 µM.
`CC(=O)OCc1cc2ccc3c(c2c(-c2ccc(O)c(OC(C)=O)c2)c1COC(C)=O)OCO3` gave a CC50 at 48 h of over 12.5 µM.
As to `OCc1cc2ccc3c(c2c(-c2ccc(O)c(O)c2)c1CO)OCO3`, the CC50 at 48 h was over 12.5 µM.
The molecule `COc1cc(-c2c3c(cc4ccc5c(c24)OCO5)C(=O)OC3)ccc1OC(C)=O` displayed a half-maximal cytotoxic concentration (CC50) at 48 h of over 12.5 µM.

In the next series the test system is Hepatitis B virus. Briefly: Antiviral activity against Hepatitis B virus infected in human HepA2 cells assessed as inhibition of viral surface antigen production after 2 days by enzyme immunoassay.
Details: not given
In kind it is functional, organism-based. Put shortly: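 HepA2 cells (HepG2 transfected with two tandem HBV genome repeats, secreting HBsAg) were seeded at 3 × 10^4 per well (96-well) or 1 × 10^5 per well (24-well) in DMEM with 10% FCS for 24 h. They were washed twice with PBS pH 7.0 and treated with graded concentrations in serum-free DMEM for 48 h. Medium HBsAg was measured by enzyme immunoassay. EC50 is the concentration giving 50% of untreated HBsAg. Mean ± S.D., n = 3.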
For `COc1ccc(-c2c3c(cc4ccc5c(c24)OCO5)C(=O)OC3)cc1OC(C)=O`, the inhibition result is “Dose-dependent effect”.

Staying with this series, now noted: HepA2, 48 h.
As a reminder, the EC50 is the concentration that produces a half-maximal response. Consider `CCCCCC(=O)OCc1cc2ccc3c(c2c(-c2ccc(OC)c(O)c2)c1CO)OCO3`, for which the EC50 was determined as 1.97 µM.
Still for that read-out and setting: the value for `COc1ccc(-c2c(CO)c(COC(C)=O)cc3ccc4c(c23)OCO4)cc1OC` was 3.7 µM; that for `COC(=O)CN1Cc2c(cc3ccc4c(c3c2-c2ccc3c(c2)OCO3)OCO4)C1=O` was 0.86 µM.
On the same count and under the same terms, with `CC(=O)Oc1cc(-c2c3c(cc4ccc5c(c24)OCO5)C(=O)OC3)ccc1OCCCCCCCCC#N` the figure was over 12.5 µM.
For `COc1ccc(-c2c(COC(C)=O)c(COC(C)=O)cc3ccc4c(c23)OCO4)cc1OC`, the EC50 stood at 3.03 µM.
In the case of `COc1cc(-c2c(CO)c(CO)cc3ccc4c(c23)OCO4)ccc1O`, the EC50 came out at 2.73 µM.
On the same count and under the same terms, the value for `CCCCCC(=O)OCc1cc2ccc3c(c2c(-c2ccc4c(c2)OCO4)c1CO)OCO3` was 1.9 µM; that for `COc1ccc(-c2c3c(cc4ccc5c(c24)OCO5)C(=O)OC3)cc1OC(C)=O` was 0.06 µM; that for `COc1cc(-c2c(CO)c(COC(C)=O)cc3ccc4c(c23)OCO4)ccc1O` was over 12.5 µM.
With `O=C(O)CN1Cc2c(cc3ccc4c(c3c2-c2ccc3c(c2)OCO3)OCO4)C1=O`, the EC50 was over 6 µM.
Take `COc1ccc(-c2c(CO)c(CO)cc3ccc4c(c23)OCO4)cc1O`: the EC50 came to 0.67 µM.
Consider `O=C1c2cc3ccc4c(c3c(-c3ccc5c(c3)OCO5)c2CN1CCO)OCO4`, for which the EC50 is over 6 µM.
Still for that read-out and setting: the value for `CCCCCC(=O)OCc1cc2ccc3c(c2c(-c2ccc4c(c2)OCO4)c1COC(=O)CCCCC)OCO3` was 1.9 µM; that for `CCCCCC(=O)OCc1cc2ccc3c(c2c(-c2ccc(O)c(OC)c2)c1COC(=O)CCCCC)OCO3` was over 12.5 µM.
With `COc1ccc(-c2c3c(cc4ccc5c(c24)OCO5)COC3=O)cc1O`, the EC50 stood at 1.74 µM.
The same measure, in the same setting: with `COc1cc(-c2c3c(cc4ccc5c(c24)OCO5)COC3=O)ccc1O` the figure was 3.94 µM.
For `CC(=O)OCc1cc2ccc3c(c2c(-c2ccc(O)c(OC(C)=O)c2)c1COC(C)=O)OCO3`, the EC50 is over 12.5 µM.
Regarding `OCc1cc2ccc3c(c2c(-c2ccc(O)c(O)c2)c1CO)OCO3`, the EC50 was over 12.5 µM.
In the case of `COc1cc(-c2c3c(cc4ccc5c(c24)OCO5)C(=O)OC3)ccc1OC(C)=O`, the EC50 was over 6 µM.

A further series has as its system Hepatitis B virus. Briefly: Antiviral activity against Hepatitis B virus infected in human 1.3ES2 cells assessed as reduction of large HBsAg mRNA level after 48 hrs by Northern blot analysis. Type of series: functional, organism-based.
Details: not given
A digest of the protocol: as §2
Turning to `COc1ccc(-c2c3c(cc4ccc5c(c24)OCO5)C(=O)OC3)cc1OC(C)=O`, the Activity entry was “Dose-dependent effect”.

Another series has as its system Hepatitis B virus. Briefly: Antiviral activity against Hepatitis B virus infected in human HepA2 cells assessed as inhibition of viral core promoter activity at 0.03 uM after 24 hrs by luciferase reporter gene assay. The following applies: HepA2, 24 h. On the technique in general: Reporter assays use an easily measured gene product as a stand-in for the process of interest.
As for `COc1ccc(-c2c3c(cc4ccc5c(c24)OCO5)C(=O)OC3)cc1OC(C)=O`, the inhibition at 0.03 µM came out at 40%.

The test system of another series is Hepatitis B virus. Kind of series: Antiviral activity against Hepatitis B virus infected in human 1.3ES2 cells assessed as reduction of middle/major HBsAg mRNA level after 48 hrs by Northern blot analysis. Type of series: functional, organism-based.
Details: not given
Put shortly: as §2
Regarding `COc1ccc(-c2c3c(cc4ccc5c(c24)OCO5)C(=O)OC3)cc1OC(C)=O`, the Activity entry was “Dose-dependent effect”.

The test system of the next series is Hepatitis B virus. Kind of series: Antiviral activity against Hepatitis B virus infected in human 1.3ES2 cells assessed as reduction of viral RNA level at 5 uM after 48 hrs by Northern blot analysis. In kind it is functional, organism-based.
Details: not given
Put shortly:
as §2
In the case of `COc1cc(-c2c3c(cc4ccc5c(c24)OCO5)C(=O)OC3)ccc1OC(C)=O`, the result was inactive.

For the next series, the system named is Hepatitis B virus. Kind of series: Antiviral activity against Hepatitis B virus infected in human HepA2 cells assessed as inhibition of viral core promoter activity after 24 hrs by luciferase reporter gene assay.
Details: not given
Turning to `COc1ccc(-c2c3c(cc4ccc5c(c24)OCO5)C(=O)OC3)cc1OC(C)=O`, the inhibition entry was “Dose-dependent effect”.
